Screens deposited in PubChem BioAssay by Broad Institute.
In the library only some 3.1% were active in any assay of this set; here they are far more common.
EWS-Fli block: inhibitors of EWS/Fli oncoprotein transcriptional activity; 350,000 tested, 0.67% active; AID 651661; A673 NR0B1-luciferase reporter, viability-normalised; inhibition, % at 12.6 µM;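 active means mean inhibition of at least 50% after viability correction, with every replicate also passing that limit; inconclusive means mean reaches 50% but only one of two replicates passes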;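 further: firefly luciferase signal divided by Alamar Blue viability fluorescence both relative to DMSO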
PAX8 inh HTS: lowers PAX8-driven luciferase in RMG-I cells. inhibition, % at 12.6 µM. 360,000 tested, 1.2% active. AID 652154. RMG-I TPO-luciferase reporter, SteadyGlo, 24 h;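 active means mean replicate inhibition at least 60% with every replicate also reaching 60%; inconclusive means only one of the two criteria is met; inactive means mean below 60% and not all replicates reaching 60%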;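 further: luciferase light reporting Pax8 driven TPO promoter activity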
PGC1a acetyl inh: PGC1a acetylation modulation, inhibitor mode; AID 651687; inhibition, % at 15.6 µM; 350,000 tested, 0.17% active; U2OS PGC1a acetylation, AlphaScreen anti-acetyl-lysine; with virally co-expressed GCN5 acetyltransferase;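 active means every replicate shows inhibition of at least 40%; inconclusive means mean inhibition at least 40% but some replicate below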
Env fusion inh: blocks HIV Env-driven cell-cell fusion; HeLa-JRFL Env/CEM21 cell fusion, luciferase; inhibition, % at 12.3 µM; 360,000 tested, 1.1% active;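 active means mean replicate inhibition score of at least 50 and every replicate individually at or above 50; inconclusive means only one of the two criteria met; inactive means mean below 50 and not all replicates reaching 50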
FGF22 binding: shifts melting point of recombinant human FGF22 | Q9HCT0 | recombinant FGF22 thermal shift, SYPRO orange fluorescence; percent of sucrose octasulfate shift, DMSO zero | activity (Tm shift, normalised), % at 9.99 µM | 340,000 tested, 1.5% active | AID 651658;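 active means mean Tm shift, scaled 0 neutral to 100 positive control, at about 1.3% or above, every replicate too, limit read from the data; inconclusive means no clear call, values can overlap the other calls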
Target sequence (Q9HCT0 whole entry, looked up): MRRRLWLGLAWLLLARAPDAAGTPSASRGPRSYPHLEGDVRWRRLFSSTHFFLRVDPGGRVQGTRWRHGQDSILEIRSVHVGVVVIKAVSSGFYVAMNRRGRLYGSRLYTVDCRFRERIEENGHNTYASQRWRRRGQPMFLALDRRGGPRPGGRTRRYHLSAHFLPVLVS
FN deposition inh: fibronectin deposition inhibition. AH1F fibroblasts, Alexa488-fibronectin deposition fluorescence, overnight. inhibition, % at 12.6 µM. 350,000 tested, 0.086% active. AID 743247;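 active means mean inhibition across replicates of 30% or more, regardless of how many single replicates reach that level; inconclusive means mean under 30% yet at least half of replicates reach 30%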
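Measured by – fluorescence 485/525 nm · System – AH1F fibroblast monolayer, labelled fibronectin deposition · Amount – 10000 cells per well · Buffer or medium – serum-reduced DMEM (2% serum) · Doses – single dose, pinned · Also added – fluorescent fibronectin at 24 nM final · Schedule – 1 h cell attachment, overnight exposure to compound and label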
Each line names hits and unclear results; the compound was inactive in the other large screens; ! = a repeat was not active; [ ] = remark or other dose.

COC(=O)[C@]12CCCCC=C1N(CCc1ccc(OC)c(OC)c1)C(=O)[C@H](CC(=O)N1CCN(C(=O)c3ccco3)CC1)C2	none (no result: PGC1a acetyl inh)
O=S1(=O)N[C@H](Cc2ccccc2)COc2cccc(N3CCCC3)c21	none (no result: PGC1a acetyl inh)
Cn1c(Cl)c(/C=N/OC(=O)C(C)(C)C)c2ccccc21	none
O=C(CN1CCOCC1)N[C@@H]1CC[C@H](CCNC(=O)Nc2cc(F)ccc2F)O[C@H]1CO	none
C[C@H](CO)N1C[C@H](C)[C@@H](CN(C)Cc2ccccc2F)Oc2ncc(Br)cc2C1=O	PGC1a acetyl inh 63.8!
C[C@@H]1CN([C@H](C)CO)C(=O)c2cc(NS(=O)(=O)c3cccs3)ccc2O[C@@H](C)CCCCO[C@@H]1CN(C)Cc1ccc(Cl)c(Cl)c1	PAX8 inh HTS 80.3
N#Cc1ccc(-c2ccc3c(c2)[C@@H]2[C@@H](CCN2S(=O)(=O)c2cccc(F)c2)[C@@H](CO)N3)cc1	FN deposition inh 34.8 (no result: Env fusion inh)
COC(=O)CNC(c1ccccc1)c1cc(Br)ccc1NC(C)=O (stereo unspecified)	FGF22 binding 43
CC(C)N(Cc1nc(-c2ccccc2)no1)C(=O)C(C)(C)C	none (no result: EWS-Fli block, PAX8 inh HTS, Env fusion inh, FGF22 binding, FN deposition inh)
Cc1cc(Oc2ccc(=O)n(C)n2)nc(SCc2ccccc2)n1	FGF22 binding 43 (no result: PGC1a acetyl inh)
O=[N+]([O-])c1c(Nc2ccccc2O)ccc2nonc12	none
Cc1c(CCOC(=O)c2cc([N+](=O)[O-])cc([N+](=O)[O-])c2)sc[n+]1CC(=O)c1ccccc1	none (no result: PGC1a acetyl inh)
CCOc1ccc(NC(=O)c2ccccn2)cc1	EWS-Fli block 78, PAX8 inh HTS 65 (no result: PGC1a acetyl inh)
C[C@H]1CN([C@@H](C)CO)C(=O)c2ccccc2-c2ccccc2CO[C@H]1CN(C)Cc1ccc(F)cc1	Env fusion inh 73[16.7 µM]
COc1ccc(N/N=C(/C(N)=O)C2=NC(C)(C)Cc3ccccc32)cc1	none (no result: PGC1a acetyl inh)
COCC(=O)N1C[C@@H](C)[C@H](OC)CN(C)C(=O)c2cc(NC(=O)c3cc(C)on3)ccc2OC[C@H]1C	none
C=CCNC(=O)[C@H]1[C@@H]2C(=O)O[C@@H](c3ccccc3)[C@@H](c3ccccc3)N2[C@@H](c2ccc(OCCO)cc2)[C@]12C(=O)Nc1ccc(C#CCC(C(=O)OC)C(=O)OC)cc12	none (no result: PGC1a acetyl inh, FN deposition inh)
Cc1ccc(C)c(CSc2nc3[nH]ncc3c(=O)[nH]2)c1	EWS-Fli block 58 (no result: PGC1a acetyl inh)
CCC(=O)N(C)C[C@H]1Oc2ncc(C#CCc3ccccc3)cc2C(=O)N([C@H](C)CO)C[C@H]1C	none (no result: PAX8 inh HTS, FN deposition inh)
CO[C@@H]1CN(C)C(=O)c2cc(NC(=O)Nc3ccccc3)ccc2OC[C@H](C)N(C(=O)CN(C)C)C[C@@H]1C	none (no result: PAX8 inh HTS, Env fusion inh)
S=C(NCC1CCCO1)N1CCN(c2nc(-c3ccc(Cl)cc3)cs2)CC1 (stereo unspecified)	Env fusion inh 57 (no result: PGC1a acetyl inh, FN deposition inh)
C=CCn1c(SC(F)F)nc2scc(-c3ccco3)c2c1=O	PAX8 inh HTS 82, FN deposition inh 37
O=C(CNC(=O)c1cccc(-n2cccc2)c1)Nc1ccccc1Br	Env fusion inh 69.8 (no result: FGF22 binding)
CN(C)C(=O)c1cccc(-c2ccc([C@@H]3[C@H]4CN(S(C)(=O)=O)CCCCN4[C@H]3CO)cc2)c1	none (no result: Env fusion inh, FN deposition inh)
O=C(CSC(=S)N1CCCC1)c1cc(Br)cc(Br)c1O	FGF22 binding 46 (no result: PGC1a acetyl inh, FN deposition inh)
C[C@H](CO)N1C[C@H](C)[C@H](CN(C)S(=O)(=O)c2ccc(Cl)cc2)Oc2c(NS(=O)(=O)c3cccs3)cccc2C1=O	none (no result: FN deposition inh)
CCn1c(Cc2cccs2)nnc1SCC(=O)NC(C)(C)C	FGF22 binding 43 (no result: PGC1a acetyl inh)
COc1ccc(C(=O)Nc2ccc3c(c2)C(=O)N(C)C[C@H](OC)[C@@H](C)CN(C)[C@H](C)CO3)cc1	none
C[C@H](CO)N1C[C@H](C)[C@@H](CN(C)S(=O)(=O)c2ccccc2)Oc2ccc(NC(=O)Nc3ccccc3)cc2CC1=O	none (no result: FN deposition inh)
CCC(=O)N(C)C[C@@H]1[C@@H](c2ccc(-c3ccccc3F)cc2)[C@H](CO)N1C(C)=O	none (no result: Env fusion inh)
C[C@@H]1CCCCO[C@H](CN(C)C(=O)C2CCCCC2)[C@@H](C)CN([C@@H](C)CO)C(=O)c2cc(NS(C)(=O)=O)ccc2O1	none (no result: FN deposition inh)
CCCCN(C=O)c1c(CC)nc2ccc(C(=O)Nc3cc(-c4ccccc4)ccc3OC)cn12	PAX8 inh HTS 75
Cc1ccc(C(=O)c2cc3ccccc3o2)cc1[N+](=O)[O-]	FGF22 binding 43.0
C[C@@H]1CN([C@@H](C)CO)C(=O)c2cc(NC(=O)Cc3ccccc3)ccc2O[C@@H](C)CCCCO[C@H]1CN(C)Cc1ccc(C(F)(F)F)cc1	PAX8 inh HTS 76.4, Env fusion inh 63.9[16.7 µM] (no result: FN deposition inh)
C[C@H](CO)N1C[C@H](C)[C@@H](CN(C)C(=O)Nc2ccc(F)cc2)Oc2ccc(NC(=O)CCC(F)(F)F)cc2CC1=O	none (no result: Env fusion inh, FN deposition inh)
COc1ccccc1CN1C[C@@H]2C[C@@H](c3ccc(Cl)cc3)N3CCC[C@@]23C1=O	FGF22 binding 43.0 (no result: FN deposition inh)
CCCCCCCCN1C(=O)[C@H](CC(=O)NCc2ccc(OC)c(OC)c2)C[C@@]2(C(=O)OCC)CCC=C12	none (no result: PGC1a acetyl inh)
O=C(CCC(=O)c1cccs1)NCc1cccnc1	FN deposition inh 38.1
C[C@@H]1CN([C@H](C)CO)C(=O)c2cccc(NS(=O)(=O)c3cccs3)c2O[C@@H]1CN(C)Cc1ccc(Cl)c(Cl)c1	Env fusion inh 89.7[16.7 µM] (no result: FN deposition inh)
